m5-HT2A agonist = agonists of mouse serotonin 5-HT2A receptor (HTR2A); CHO-K1 mHTR2A beta-arrestin complementation, luminescence; percent of 30 µM serotonin response; activation, % at 7.6 µM; P35363; hit rate 0.66% among 360,000;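 active = activation above a run cutoff, the mean activation of all tested compounds plus 3 SD, cut at about 14% in these data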;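 also: 0% = plate median of compound wells and 100% = 30 µM serotonin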
CCR6 antagonist = CCR6 (human) receptor antagonism; inhibition, % at 20 µM; CHO-K1 CCR6 PathHunter beta-arrestin, luminescence, CCL20-stimulated; AID 493098; hit rate 0.49% among 340,000; P51684;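 active = compounds whose inhibition of the agonist-driven luminescence signal at 20 µM reaches about 50%, limit read from the data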;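 also: cells stimulated with CCL20 at 14 nM final; plate controls were DMSO with CCL20 for no effect and DMSO without agonist for full effect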
Target sequence (P51684 whole entry, looked up): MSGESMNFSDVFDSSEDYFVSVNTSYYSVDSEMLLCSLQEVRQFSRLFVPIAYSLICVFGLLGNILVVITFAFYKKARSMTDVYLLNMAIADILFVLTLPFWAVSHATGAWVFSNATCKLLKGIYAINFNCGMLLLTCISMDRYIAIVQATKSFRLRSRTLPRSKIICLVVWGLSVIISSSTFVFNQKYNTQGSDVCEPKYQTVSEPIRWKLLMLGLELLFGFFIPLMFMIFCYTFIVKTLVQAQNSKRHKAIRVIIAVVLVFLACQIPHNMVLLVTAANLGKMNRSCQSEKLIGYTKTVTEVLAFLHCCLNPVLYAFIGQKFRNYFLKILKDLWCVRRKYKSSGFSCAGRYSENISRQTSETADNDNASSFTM
EBI2 block = blocks human EBI2 receptor beta-arrestin signaling; P32249; EBI2 beta-arrestin recruitment, luminescence, 7a,25-OHC stimulated; inhibition, % at 5 µM; hit rate 0.81% among 360,000; AID 651636; in the data active = inhibition above about 38%;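 also: enzyme fragment complementation signal reports receptor beta-arrestin coupling in cells; 0% = agonist plus DMSO wells and 100% = wells without agonist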
CXCR6 inh = inhibitors of human CXCR6 receptor. O00574. CHO-K1 PathHunter CXCR6 beta-arrestin, luminescence. inhibition, % at 20 µM. hit rate 0.36% among 360,000. AID 602244; in the data active = inhibition above about 34%, passing the limit was not always enough;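 also: antagonist mode with CXCL16 agonist at 10 nM final; 0% = 10 nM CXCL16 with DMSO and 100% = unstimulated wells without agonist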
APJ agonist = APJ receptor agonism; AID 2520; CHO-K1 APJ PathHunter beta-arrestin, luminescence; 0% DMSO wells, 100% apelin; P35414; activation, % at 20 µM; hit rate 0.11% among 330,000;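 active = activation more than six SD over the plate average, tested at 20 µM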;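 also: 0% = DMSO alone and 100% = apelin-13 at 10 nM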
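Material: CHO-K1 APJ beta-arrestin complementation cell line; Input: cell density 1000 per well; Incubation: compound stimulation 90 min at 25 °C, detection 60 min; Signal: luminescence from split beta-galactosidase complementation, Galacton Star/Emerald II substrate; Controls: DMSO-only wells as negative, 10 nM Apelin-13 as positive control.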
APJ antag = antagonists of human APJ apelin receptor. inhibition, % at 20 µM. P35414. CHO-K1 APJ beta-arrestin complementation, luminescence. hit rate 0.32% among 330,000;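 active = inhibition above about 40% at 20 µM, limit read from the data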;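 also: cells challenged with 10 nM apelin-13 agonist together with compound; plate controls were apelin-13 plus DMSO wells for no effect and DMSO wells lacking apelin-13 for full effect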
APJ ag confirm = APJ receptor agonism confirmation; shares compounds with APJ agonist; CHO-K1 APJ PathHunter beta-arrestin, luminescence; activation, % at 20 µM; hit rate 10% among 310; AID 2764;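 active = activation above 40%, taking the highest of four retests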;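 also: plate controls were DMSO wells for no effect and apelin-13 at 10 nM for full effect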
The depositor's hits bear a star. In the library only some 2.1% were active in any assay of this set; here they are far more common.

What do the screens show for `Cc1ccc(S(=O)(=O)Nc2nc(-c3ccccc3)cs2)cc1`?
m5-HT2A agonist: -3; CCR6 antagonist: 11; EBI2 block: 4; CXCR6 inh: 10; APJ agonist: 30*; APJ antag: 8; APJ ag confirm: 55*

What do the screens show for `CCOc1ccc2[nH]c(=O)c(CN(Cc3ccco3)C(CC)c3nnnn3Cc3ccccc3)cc2c1` (stereo not drawn)?
m5-HT2A agonist: 0; CCR6 antagonist: 13; EBI2 block: -5; CXCR6 inh: 7; APJ agonist: 76*; APJ antag: 0; APJ ag confirm: 9

How did CSc1ccc(C(=O)C2CCCN(C(=O)c3ccc4c(c3)no[n+]4[O-])C2)cc1 (stereo not drawn) do in these assays?
m5-HT2A agonist: 1; CCR6 antagonist: -3; EBI2 block: -9; CXCR6 inh: -18; APJ agonist: 18*; APJ antag: -107; APJ ag confirm: 44*

How did COc1ccc(CCNC(=O)COC(=O)Cc2cccc3ccccc23)cc1 do in these assays?
m5-HT2A agonist: 1; CCR6 antagonist: 8; EBI2 block: -3; CXCR6 inh: -2; APJ agonist: 5; APJ antag: -3

Results for Oc1c(CN2CCN(c3ccccc3)CC2)cc(Br)c2cccnc12 ?
m5-HT2A agonist: -10; CCR6 antagonist: 25; EBI2 block: 18; CXCR6 inh: 26

Results for O=C(NNC1=C(C(=O)C(F)(F)F)CCC1)c1ccccc1O ?
m5-HT2A agonist: -1; CCR6 antagonist: -6; EBI2 block: 8; CXCR6 inh: 7; APJ agonist: -5; APJ antag: -1

Results for O=C(Nc1ccccc1N1CCOCC1)c1ccc(Cl)c(S(=O)(=O)N2CCCC2)c1 ?
m5-HT2A agonist: -2; CCR6 antagonist: 15; EBI2 block: -9; CXCR6 inh: 1; APJ agonist: -3; APJ antag: 14

How did COc1cc(Cl)c(C)cc1NC(=O)c1ccc2c(SCC(=O)O)c3c(nc2c1)CCCC3 do in these assays?
m5-HT2A agonist: 2; CCR6 antagonist: 4; EBI2 block: -8; CXCR6 inh: 3; APJ agonist: -4; APJ antag: 12

What do the screens show for `CCOC(=O)[C@H]1[C@H]2COc3ccc(C)cc3[C@@H]2N2C(=O)[C@@H](C)NC(=O)[C@@]12C`?
m5-HT2A agonist: -3; CCR6 antagonist: -1; EBI2 block: -8; CXCR6 inh: -8; APJ agonist: -2; APJ antag: 2

How did CCOC(=O)c1c(C)[nH]c(C(=O)OCC(=O)Nc2sccc2C(N)=O)c1C do in these assays?
m5-HT2A agonist: 7; CCR6 antagonist: -46; EBI2 block: -33; CXCR6 inh: -11; APJ agonist: 32*; APJ antag: -46; APJ ag confirm: 16

Results for O=C1Nc2ccc(Br)cc2C1(O)c1ccc(F)cc1 (stereo not drawn) ?
m5-HT2A agonist: 0; CCR6 antagonist: -3; EBI2 block: -8; CXCR6 inh: -3; APJ agonist: -3; APJ antag: -18

Results for CCc1nc2ccccc2n1CC(=O)NC1CCS(=O)(=O)C1 (stereo not drawn) ?
m5-HT2A agonist: -2; CCR6 antagonist: 8; EBI2 block: -3; CXCR6 inh: -10; APJ agonist: -7; APJ antag: -7

Results for O=S(=O)(N/N=C/c1c(F)cccc1Cl)c1ccccc1 ?
m5-HT2A agonist: 7; CCR6 antagonist: -5; EBI2 block: -5; CXCR6 inh: -4; APJ agonist: -11; APJ antag: 20

Results for COc1ccccc1C(=O)COC(=O)/C(=C/c1ccccc1)NC(C)=O ?
m5-HT2A agonist: -1; CCR6 antagonist: 2; EBI2 block: 8; CXCR6 inh: -3; APJ agonist: -3; APJ antag: 3

What do the screens show for `CN(C(=O)c1cccc(NC(=O)Cc2cccc(NC(=O)C3CCCN(C(=O)CCc4ccccc4)C3)c2)c1)C1CCC1` (stereo not drawn)?
m5-HT2A agonist: -3; CCR6 antagonist: 14; EBI2 block: 1; CXCR6 inh: 1

What do the screens show for `COc1ccc(C/C(N)=N/OC(=O)c2cccc([N+](=O)[O-])c2)cc1`?
m5-HT2A agonist: -1; CCR6 antagonist: -3; EBI2 block: -14; CXCR6 inh: -19; APJ agonist: 18*; APJ antag: -56; APJ ag confirm: 19

How did Cc1cc(C)nc(SCC(=O)NC(=O)c2ccccc2O)n1 do in these assays?
m5-HT2A agonist: 2; CCR6 antagonist: -2; EBI2 block: 1; CXCR6 inh: -8; APJ agonist: -7; APJ antag: 14

Results for COc1ccc(S(=O)(=O)N2CCN(C(=O)c3cccc(Cl)c3)CC2)cc1 ?
m5-HT2A agonist: -1; CCR6 antagonist: 6; EBI2 block: -2; CXCR6 inh: -5; APJ agonist: -4; APJ antag: -5

What do the screens show for `C[C@@H](NC(=O)Cn1ccc(N)nc1=O)c1cccc2ccccc12`?
m5-HT2A agonist: 4; CCR6 antagonist: 1; EBI2 block: -6; CXCR6 inh: -7; APJ agonist: -1; APJ antag: -3

What do the screens show for `CN(C)CCCN(C(=O)c1ccc([N+](=O)[O-])s1)c1nc2cc3c(cc2s1)OCCO3`?
m5-HT2A agonist: -3; CCR6 antagonist: -9; EBI2 block: -14; CXCR6 inh: -10; APJ agonist: 131*; APJ antag: -145; APJ ag confirm: 38

What do the screens show for `C=C1CC(Cn2cc(Br)c(=O)[nH]c2=O)(c2ccc(-c3ccccc3)cc2)OC1=O` (stereo not drawn)?
m5-HT2A agonist: 6; EBI2 block: 84*; CXCR6 inh: 43*

How did COc1ccc(N=C2C(=Nc3ccc(OC)cc3)N(c3ccc(OC)cc3)C(=S)N2C)cc1 do in these assays?
m5-HT2A agonist: 0; CCR6 antagonist: 24; EBI2 block: 25; CXCR6 inh: 10; APJ agonist: 6; APJ antag: -12

What do the screens show for `Cc1ccccc1NC(=O)Cc1nc(COC(=O)CCNS(=O)(=O)c2ccccc2)cs1`?
m5-HT2A agonist: -2; CCR6 antagonist: 18; EBI2 block: -1; CXCR6 inh: 0; APJ agonist: -5; APJ antag: -9

Results for COC(=O)CCCC1=CC2=CC(=O)C(C)(OC(=O)c3cccs3)C(=O)C2=CN1C1CCCCC1 (stereo not drawn) ?
m5-HT2A agonist: 7; CCR6 antagonist: -5; EBI2 block: -8; CXCR6 inh: -21; APJ agonist: 92*; APJ antag: -47; APJ ag confirm: 21

Results for O=C(COC(=O)c1ccc2ncsc2c1)Nc1ccc(OC(F)(F)F)cc1 ?
m5-HT2A agonist: 6; CCR6 antagonist: 5; EBI2 block: -3; CXCR6 inh: -4; APJ agonist: 18*; APJ antag: 2; APJ ag confirm: 13

Results for CN(C)CCCN(C(=O)c1cc2cc([N+](=O)[O-])ccc2s1)c1nc2cc3c(cc2s1)OCCO3 ?
m5-HT2A agonist: -10; CCR6 antagonist: 26; EBI2 block: -14; CXCR6 inh: 6; APJ agonist: 43*; APJ antag: -4; APJ ag confirm: 21

What do the screens show for `Cc1ccc(-n2nnnc2C(Cl)(Cl)c2nnnn2-c2ccc(C)cc2)cc1`?
m5-HT2A agonist: 0; CCR6 antagonist: 52*; EBI2 block: 9; CXCR6 inh: 9; APJ agonist: 34*; APJ antag: -28; APJ ag confirm: 41*

What do the screens show for `CCCCNc1c(-c2cccc(-c3ccc(OC)cc3)c2)nc2cc(C)ccn12`?
m5-HT2A agonist: -5; CCR6 antagonist: -14; EBI2 block: 0; CXCR6 inh: 5; APJ agonist: 7; APJ antag: -28

How did Cc1ccccc1C(=O)O/N=C/c1c(N2CCOCC2)n(C)c2ccccc12 do in these assays?
m5-HT2A agonist: -2; CCR6 antagonist: -17; EBI2 block: 1; CXCR6 inh: -14; APJ agonist: 15*; APJ antag: -76; APJ ag confirm: 25

Compound activity deposited in PubChem BioAssay by several laboratories.
